ChEMBL document CHEMBL4052823, “Extra Sugar on Vancomycin: New Analogues for Combating Multidrug-Resistant Staphylococcus aureus and Vancomycin-Resistant Enterococci” (J Med Chem, 2018)
Converted amounts (≈) assume the structure as drawn.

Tests used:
Assay type in all cases: functional
Staphylococcus aureus [1] = assay: Antibacterial activity against vancomycin/methicillin-susceptible Staphylococcus aureus Newman […] after 24 hrs by broth microdilution method
How it was run: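 Broth microdilution in cation-adjusted Mueller-Hinton II broth. […] Each well received ~10^5 CFU of exponential-phase bacteria and was incubated at 37 °C for 24 h. MIC was taken as the lowest concentration giving complete growth inhibition, interpreted per CLSI.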

Staphylococcus aureus [2] = assay: Antibacterial activity against healthcare-associated methicillin-resistant/vancomycin-intermediate Staphylococcus aureus Mu50 after 24 hrs by broth microdilution method; settings: Mu50, 24 h
How it was run: (§1)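 Broth microdilution in cation-adjusted Mueller-Hinton II broth. DMSO stocks were diluted in broth and twofold serially from 128 to 0.0625 μg/mL or lower. Each well was inoculated with ~10^5 CFU of exponential-phase bacteria and incubated at 37 °C for 24 h. MIC was the lowest concentration giving complete growth inhibition, read per CLSI. Growth controls contained broth plus DMSO.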

Enterococcus faecium [3] = assay: Antibacterial activity against glycopeptide-resistant Enterococcus faecium Efm-HS-0649 vanA after 24 hrs by broth microdilution method; settings: Efm-HS-0649, 24 h; how it was run: as §1
Enterococcus faecium [4] = assay: Antibacterial activity against glycopeptide-resistant Enterococcus faecium Efm-HS-06188 vanA after 24 hrs by broth microdilution method; settings: Efm-HS-06188, 24 h; how it was run: as §1
Enterococcus faecium [5] = assay: Antibacterial activity against glycopeptide-resistant Enterococcus faecium Efm-HS-0847 vanM after 24 hrs by broth microdilution method; settings: Efm-HS-0847, 24 h; how it was run: as §1
Enterococcus faecium [6] = assay: Antibacterial activity against glycopeptide-resistant Enterococcus faecium Efm-HS-08257 vanM after 24 hrs by broth microdilution method; settings: Efm-HS-08257, 24 h; how it was run: as §1
Enterococcus faecium [7] = assay: Antibacterial activity against glycopeptide-resistant Enterococcus faecium Efm-HS-vb01 vanB after 24 hrs by broth microdilution method; settings: Efm-HS-vb01, 24 h; how it was run: as §1

Structure (SMILES) | MIC90 (Staphylococcus aureus [1]) [µg/mL] | MIC90 (Staphylococcus aureus [2]) [µg/mL] | MIC (Enterococcus faecium [3]) [µg/mL] | MIC (Enterococcus faecium [4]) [µg/mL] | MIC (Enterococcus faecium [5]) [µg/mL] | MIC (Enterococcus faecium [6]) [µg/mL] | MIC (Enterococcus faecium [7]) [µg/mL]
CN[C@H](CC(C)C)C(=O)N[C@H]1C(=O)N[C@@H](CC(N)=O)C(=O)N[C@H]2C(=O)N[C@H]3C(=O)N[C@H](C(=O)N[C@H](C(=O)O)c4cc(O)cc(O)c4-c4cc3ccc4O)[C@H](O[C@H]3C[C@](C)(N)[C@@H](O)[C@H](C)O3)c3ccc(c(Cl)c3)Oc3cc2cc(c3O[C@@H]2O[C@H](CO)[C@@H](O)[C@H](O)[C@H]2O[C@H]2C[C@](C)(NCc3ccc(-c4ccc(Cl)cc4)cc3)[C@@H](O)[C@H](C)O2)Oc2ccc(cc2Cl)[C@H]1O [ORITAVANCIN] | 0.06 (≈ 0.0335 µM) | 0.06 (≈ 0.0335 µM) | 0.25 (≈ 0.139 µM) | 0.25 (≈ 0.139 µM) | 1 (≈ 0.558 µM) | 0.5 (≈ 0.279 µM) | 0.25 (≈ 0.139 µM)
CN[C@H](CC(C)C)C(=O)N[C@H]1C(=O)N[C@@H](CC(N)=O)C(=O)N[C@H]2C(=O)N[C@H]3C(=O)N[C@H](C(=O)N[C@H](C(=O)NCCCN(C)C)c4cc(O)c(CNCCO[C@H]5O[C@H](CO)[C@@H](O)[C@H](O)[C@@H]5O)c(O)c4-c4cc3ccc4O)[C@H](O)c3ccc(c(Cl)c3)Oc3cc2cc(c3O[C@@H]2O[C@H](CO)[C@@H](O)[C@H](O)[C@H]2O[C@H]2C[C@](C)(NCc3ccc(-c4ccc(Cl)cc4)cc3)[C@H](O)[C@H](C)O2)Oc2ccc(cc2Cl)[C@H]1O | 2 (≈ 1.02 µM) | 4 (≈ 2.03 µM) | 0.5 (≈ 0.254 µM) | 1 (≈ 0.508 µM) | 2 (≈ 1.02 µM) | 0.5 (≈ 0.254 µM) | 4 (≈ 2.03 µM)
CN[C@H](CC(C)C)C(=O)N[C@H]1C(=O)N[C@@H](CC(N)=O)C(=O)N[C@H]2C(=O)N[C@H]3C(=O)N[C@H](C(=O)N[C@H](C(=O)NCCCN(C)C)c4cc(O)c(C)c(O)c4-c4cc3ccc4O)[C@H](O)c3ccc(c(Cl)c3)Oc3cc2cc(c3O[C@@H]2O[C@H](CO)[C@@H](O)[C@H](O)[C@H]2O[C@H]2C[C@](C)(NCc3ccc(-c4ccc(Cl)cc4)cc3)[C@H](O)[C@H](C)O2)Oc2ccc(cc2Cl)[C@H]1O | 1 (≈ 0.572 µM) | 1 (≈ 0.572 µM) | 0.5 (≈ 0.286 µM) | 1 (≈ 0.572 µM) | 1 (≈ 0.572 µM) | 0.12 (≈ 0.0686 µM) | 2 (≈ 1.14 µM)
CN[C@H](CC(C)C)C(=O)N[C@H]1C(=O)N[C@@H](CC(N)=O)C(=O)N[C@H]2C(=O)N[C@H]3C(=O)N[C@H](C(=O)N[C@H](C(=O)O)c4cc(O)c(CNCP(=O)(O)O)c(O)c4-c4cc3ccc4O)[C@H](O)c3ccc(c(Cl)c3)Oc3cc2cc(c3O[C@@H]2O[C@H](CO)[C@@H](O)[C@H](O)[C@H]2O[C@H]2C[C@](C)(NCc3ccc(-c4ccc(Cl)cc4)cc3)[C@H](O)[C@H](C)O2)Oc2ccc(cc2Cl)[C@H]1O | 0.5 (≈ 0.282 µM) | 0.5 (≈ 0.282 µM) | 2 (≈ 1.13 µM) | 4 (≈ 2.26 µM) | 2 (≈ 1.13 µM) | 0.12 (≈ 0.0677 µM) | 0.25 (≈ 0.141 µM)
CCCCCCCCCCNCCN[C@@]1(C)C[C@H](O[C@H]2[C@H](Oc3c4cc5cc3Oc3ccc(cc3Cl)[C@@H](O)[C@@H](NC(=O)[C@@H](CC(C)C)NC)C(=O)N[C@@H](CC(N)=O)C(=O)N[C@H]5C(=O)N[C@H]3C(=O)N[C@H](C(=O)N[C@H](C(=O)O)c5cc(O)c(CNCCCNC(=O)[C@H](O)[C@@H](O)[C@H](O)[C@H](O)CO)c(O)c5-c5cc3ccc5O)[C@H](O)c3ccc(c(Cl)c3)O4)O[C@H](CO)[C@@H](O)[C@@H]2O)O[C@@H](C)[C@H]1O | 0.5 (≈ 0.264 µM) | 1 (≈ 0.527 µM) | 2 (≈ 1.05 µM) | 4 (≈ 2.11 µM) | 2 (≈ 1.05 µM) | 0.12 (≈ 0.0633 µM) | 2 (≈ 1.05 µM)
CN[C@H](CC(C)C)C(=O)N[C@H]1C(=O)N[C@@H](CC(N)=O)C(=O)N[C@H]2C(=O)N[C@H]3C(=O)N[C@H](C(=O)N[C@H](C(=O)NCCCN(C)C)c4cc(O)c(CNCCCNC(=O)[C@H](O)[C@@H](O)[C@H](O)[C@H](O)CO)c(O)c4-c4cc3ccc4O)[C@H](O)c3ccc(c(Cl)c3)Oc3cc2cc(c3O[C@@H]2O[C@H](CO)[C@@H](O)[C@H](O)[C@H]2O[C@H]2C[C@](C)(NCc3ccc(-c4ccc(Cl)cc4)cc3)[C@H](O)[C@H](C)O2)Oc2ccc(cc2Cl)[C@H]1O | 1 (≈ 0.5 µM) | 2 (≈ 1 µM) | 1 (≈ 0.5 µM) | 2 (≈ 1 µM) | 2 (≈ 1 µM) | 1 (≈ 0.5 µM) | 8 (≈ 4 µM)
CCCCCCCCCCNCCN[C@@]1(C)C[C@H](O[C@H]2[C@H](Oc3c4cc5cc3Oc3ccc(cc3Cl)[C@@H](O)[C@@H](NC(=O)[C@@H](CC(C)C)NC)C(=O)N[C@@H](CC(N)=O)C(=O)N[C@H]5C(=O)N[C@H]3C(=O)N[C@H](C(=O)N[C@H](C(=O)O)c5cc(O)c(CNCCO)c(O)c5-c5cc3ccc5O)[C@H](O)c3ccc(c(Cl)c3)O4)O[C@H](CO)[C@@H](O)[C@@H]2O)O[C@@H](C)[C@H]1O | 1 (≈ 0.586 µM) | 4 (≈ 2.35 µM) | 16 (≈ 9.38 µM) | 16 (≈ 9.38 µM) | 8 (≈ 4.69 µM) | 1 (≈ 0.586 µM) | 4 (≈ 2.35 µM)
